Measured values from BindingDB's records for doi:10.1021/acs.jmedchem.5b01947 (Amgen, 2016).
Positions of bridges follow the written chain, without caps; N, C: chain ends. Residues, ends and D or L forms follow the SMILES beside them.

Legend:
[1] = target: T1, Sodium channel protein type 5 subunit alpha (Homo sapiens, UniProt Q14524); test: Inhibition of human Nav1.5 expressed in HEK293 cells assessed as inward peak current by ion-works quattro patch clamp electrophysiology method
In short: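 Stable HEK293 line expressing human NaV1.5, recorded by population patch clamp on the IonWorks Quattro.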

[2] = target: Sodium channel protein type 9 subunit alpha (Homo sapiens, UniProt Q15858); test: Inhibition of human Nav1.7 expressed in HEK293 cells by whole cell patch clamp electrophysiology method
[3] = target: T1, Sodium channel protein type 5 subunit alpha; test: Inhibition of human Nav1.5 expressed in HEK293 cells by whole cell patch clamp electrophysiology method
In short: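 Stable HEK293 line expressing human NaV1.5. Peptides were used only at >95% purity with the correct m/z, and were quantified by chemiluminescent nitrogen detection against a caffeine standard curve.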

T1 sequence (Q14524 whole entry): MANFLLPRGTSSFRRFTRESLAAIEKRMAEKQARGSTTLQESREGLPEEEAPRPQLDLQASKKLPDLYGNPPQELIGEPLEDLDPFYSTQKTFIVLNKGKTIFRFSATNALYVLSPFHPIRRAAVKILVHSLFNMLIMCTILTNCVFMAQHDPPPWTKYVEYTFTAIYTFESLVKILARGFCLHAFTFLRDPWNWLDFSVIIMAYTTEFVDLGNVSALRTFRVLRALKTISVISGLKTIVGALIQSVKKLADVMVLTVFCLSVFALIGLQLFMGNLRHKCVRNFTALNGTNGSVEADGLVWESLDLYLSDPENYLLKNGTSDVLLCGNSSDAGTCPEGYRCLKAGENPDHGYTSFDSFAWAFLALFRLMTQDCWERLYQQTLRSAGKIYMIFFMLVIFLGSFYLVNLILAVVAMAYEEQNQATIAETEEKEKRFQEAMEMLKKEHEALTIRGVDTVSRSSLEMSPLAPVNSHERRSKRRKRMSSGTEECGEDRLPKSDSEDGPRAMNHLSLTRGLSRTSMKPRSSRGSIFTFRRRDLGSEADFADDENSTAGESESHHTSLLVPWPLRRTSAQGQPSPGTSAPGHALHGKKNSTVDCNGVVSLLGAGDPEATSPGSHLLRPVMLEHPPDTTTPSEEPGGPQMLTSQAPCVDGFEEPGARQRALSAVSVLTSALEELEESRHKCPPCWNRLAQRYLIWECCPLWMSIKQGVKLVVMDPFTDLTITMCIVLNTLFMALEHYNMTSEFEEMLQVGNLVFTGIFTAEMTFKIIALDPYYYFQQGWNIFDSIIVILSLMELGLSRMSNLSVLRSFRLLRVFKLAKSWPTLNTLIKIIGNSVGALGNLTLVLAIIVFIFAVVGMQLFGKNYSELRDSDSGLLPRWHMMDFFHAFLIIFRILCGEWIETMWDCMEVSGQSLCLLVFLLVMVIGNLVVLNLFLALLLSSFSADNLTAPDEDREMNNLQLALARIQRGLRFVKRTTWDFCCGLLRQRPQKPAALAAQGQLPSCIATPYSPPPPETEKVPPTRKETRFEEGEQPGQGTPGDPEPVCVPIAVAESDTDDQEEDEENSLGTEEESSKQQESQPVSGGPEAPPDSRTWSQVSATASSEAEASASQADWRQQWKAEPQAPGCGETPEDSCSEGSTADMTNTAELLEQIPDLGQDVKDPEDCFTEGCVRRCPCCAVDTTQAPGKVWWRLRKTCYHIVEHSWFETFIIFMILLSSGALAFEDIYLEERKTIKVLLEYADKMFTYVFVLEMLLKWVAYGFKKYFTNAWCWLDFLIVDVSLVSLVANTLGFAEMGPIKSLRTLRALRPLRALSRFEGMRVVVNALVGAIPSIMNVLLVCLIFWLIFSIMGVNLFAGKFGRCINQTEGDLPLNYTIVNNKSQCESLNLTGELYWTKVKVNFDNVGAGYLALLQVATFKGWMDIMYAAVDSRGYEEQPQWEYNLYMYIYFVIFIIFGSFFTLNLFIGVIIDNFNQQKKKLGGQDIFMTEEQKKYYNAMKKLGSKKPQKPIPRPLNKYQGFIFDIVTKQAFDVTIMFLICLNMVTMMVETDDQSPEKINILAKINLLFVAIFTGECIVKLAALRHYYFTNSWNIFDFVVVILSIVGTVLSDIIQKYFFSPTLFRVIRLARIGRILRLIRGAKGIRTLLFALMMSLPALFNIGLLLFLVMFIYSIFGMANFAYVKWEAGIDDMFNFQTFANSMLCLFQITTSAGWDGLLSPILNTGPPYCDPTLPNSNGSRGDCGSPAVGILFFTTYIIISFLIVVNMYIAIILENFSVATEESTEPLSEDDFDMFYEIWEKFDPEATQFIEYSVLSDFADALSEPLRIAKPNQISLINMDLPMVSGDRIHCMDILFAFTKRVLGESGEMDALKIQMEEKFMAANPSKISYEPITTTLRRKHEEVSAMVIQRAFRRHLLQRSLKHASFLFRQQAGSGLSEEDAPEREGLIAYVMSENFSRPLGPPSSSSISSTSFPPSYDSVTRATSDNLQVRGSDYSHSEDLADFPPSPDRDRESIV
Sequence of Sodium channel protein type 9 subunit alpha (Q15858 whole entry): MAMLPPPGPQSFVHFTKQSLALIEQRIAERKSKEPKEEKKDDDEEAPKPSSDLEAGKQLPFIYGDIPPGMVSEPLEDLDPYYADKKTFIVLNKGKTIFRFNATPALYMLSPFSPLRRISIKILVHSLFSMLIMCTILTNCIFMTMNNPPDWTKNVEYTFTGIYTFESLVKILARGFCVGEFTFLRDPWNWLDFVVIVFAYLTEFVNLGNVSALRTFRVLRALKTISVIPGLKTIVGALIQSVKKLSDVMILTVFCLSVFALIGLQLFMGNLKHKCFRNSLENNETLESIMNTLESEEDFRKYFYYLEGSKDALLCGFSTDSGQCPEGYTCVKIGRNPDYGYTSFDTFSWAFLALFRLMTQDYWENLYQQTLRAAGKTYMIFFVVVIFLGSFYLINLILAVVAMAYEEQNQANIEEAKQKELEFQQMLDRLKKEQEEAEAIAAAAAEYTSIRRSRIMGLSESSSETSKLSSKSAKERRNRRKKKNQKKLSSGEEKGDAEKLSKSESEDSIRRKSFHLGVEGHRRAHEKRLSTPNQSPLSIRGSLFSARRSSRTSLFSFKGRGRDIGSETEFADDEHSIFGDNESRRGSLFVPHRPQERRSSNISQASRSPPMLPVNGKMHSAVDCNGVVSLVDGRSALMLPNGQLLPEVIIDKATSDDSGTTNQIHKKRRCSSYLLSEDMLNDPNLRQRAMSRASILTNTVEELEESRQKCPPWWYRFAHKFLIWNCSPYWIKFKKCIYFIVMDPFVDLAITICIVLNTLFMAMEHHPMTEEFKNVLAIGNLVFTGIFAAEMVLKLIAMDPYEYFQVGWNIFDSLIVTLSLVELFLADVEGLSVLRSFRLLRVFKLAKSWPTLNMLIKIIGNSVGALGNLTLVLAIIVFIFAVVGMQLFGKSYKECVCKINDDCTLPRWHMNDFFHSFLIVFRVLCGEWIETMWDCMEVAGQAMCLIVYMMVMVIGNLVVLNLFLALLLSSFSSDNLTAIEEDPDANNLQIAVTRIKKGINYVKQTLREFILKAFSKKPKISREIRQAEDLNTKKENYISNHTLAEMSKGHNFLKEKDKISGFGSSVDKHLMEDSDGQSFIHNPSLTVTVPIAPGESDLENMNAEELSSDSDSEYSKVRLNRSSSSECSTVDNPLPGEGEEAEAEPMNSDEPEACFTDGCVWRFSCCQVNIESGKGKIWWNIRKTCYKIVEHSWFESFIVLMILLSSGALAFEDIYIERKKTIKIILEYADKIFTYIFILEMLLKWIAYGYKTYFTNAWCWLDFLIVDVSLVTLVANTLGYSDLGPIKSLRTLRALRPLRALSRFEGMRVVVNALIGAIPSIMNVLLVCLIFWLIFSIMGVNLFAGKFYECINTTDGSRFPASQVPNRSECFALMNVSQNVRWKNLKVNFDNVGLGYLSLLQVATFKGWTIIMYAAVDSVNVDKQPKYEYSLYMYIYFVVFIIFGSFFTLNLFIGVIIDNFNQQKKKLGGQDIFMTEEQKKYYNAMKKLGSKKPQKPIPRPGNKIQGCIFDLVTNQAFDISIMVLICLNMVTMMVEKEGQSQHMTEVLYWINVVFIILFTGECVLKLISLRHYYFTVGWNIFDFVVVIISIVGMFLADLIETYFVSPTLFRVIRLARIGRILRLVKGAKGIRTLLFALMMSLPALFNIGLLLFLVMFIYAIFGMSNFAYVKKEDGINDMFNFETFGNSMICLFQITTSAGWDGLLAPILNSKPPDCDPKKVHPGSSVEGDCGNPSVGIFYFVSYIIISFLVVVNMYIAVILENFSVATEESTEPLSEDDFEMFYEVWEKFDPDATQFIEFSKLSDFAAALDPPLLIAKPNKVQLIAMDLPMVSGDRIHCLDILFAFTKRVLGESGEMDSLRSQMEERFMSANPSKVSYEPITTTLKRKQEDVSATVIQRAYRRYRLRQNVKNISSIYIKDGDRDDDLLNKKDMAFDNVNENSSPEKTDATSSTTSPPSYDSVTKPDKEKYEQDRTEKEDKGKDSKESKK

Compound	IC50 [1] [nM]	IC50 [2] [nM]	IC50 [3] [nM]
CC[C@H](C)[C@@H]1NC(=O)[C@@H]2CSSC[C@@H]3NC(=O)[C@H](C(C)C)NC(=O)[C@H](CC(C)C)NC(=O)[C@H](CC(N)=O)NC(=O)[C@@H]4CCCN4C(=O)[C@H](CCCNC(=N)N)NC(=O)[C@H](CSSC[C@H](NC(=O)[C@@H](N)CC(=O)O)C(=O)N[C@@H](CC(C)C)C(=O)NCC(=O)N[C@@H](Cc4ccccc4)C(=O)N[C@@H](CCSC)C(=O)N[C@@H](CCCNC(=N)N)C(=O)N[C@@H](CCCCN)C(=O)N2)NC(=O)[C@H](CSSC[C@@H](C(=O)N[C@@H](CCCCN)C(=O)N[C@@H](Cc2ccc(O)cc2)C(=O)N[C@H](C(=O)N[C@@H](Cc2ccccc2)C(=O)N[C@@H](Cc2c[nH]c4ccccc24)C(N)=O)C(C)C)NC(=O)[C@H](Cc2c[nH]c4ccccc24)NC(=O)[C@H](CCCCN)NC(=O)[C@H](Cc2c[nH]cn2)NC(=O)[C@H]([C@@H](C)O)NC(=O)[C@H](CCCNC(=N)N)NC(=O)[C@H](CO)NC3=O)NC(=O)[C@H](CCCCN)NC(=O)[C@H](CC(=O)O)NC(=O)[C@H](CC(N)=O)NC(=O)[C@H](CC(=O)O)NC(=O)[C@@H]2CCCN2C1=O	> 5000	10	2700
CC[C@H](C)[C@@H]1NC(=O)[C@@H]2CSSC[C@@H]3NC(=O)[C@H](C(C)C)NC(=O)[C@H](CC(C)C)NC(=O)[C@H](CC(N)=O)NC(=O)[C@@H]4CCCN4C(=O)[C@H](CCCNC(=N)N)NC(=O)[C@H](CSSC[C@H](NC(=O)[C@@H](N)CC(=O)O)C(=O)N[C@@H](CCC(=O)O)C(=O)NCC(=O)N[C@@H](Cc4ccccc4)C(=O)N[C@@H](CCSC)C(=O)N[C@@H](CCCNC(=N)N)C(=O)N[C@@H](CCCCN)C(=O)N2)NC(=O)[C@H](CSSC[C@@H](C(=O)N[C@@H](CCCCN)C(=O)N[C@@H](Cc2ccc(O)cc2)C(=O)N[C@H](C(=O)N[C@@H](Cc2ccccc2)C(N)=O)C(C)C)NC(=O)[C@H](Cc2c[nH]c4ccccc24)NC(=O)[C@H](CCCCN)NC(=O)[C@H](Cc2cnc[nH]2)NC(=O)[C@H]([C@@H](C)O)NC(=O)[C@H](CCCNC(=N)N)NC(=O)[C@H](CO)NC3=O)NC(=O)[C@H](CCCCN)NC(=O)[C@H](CC(=O)O)NC(=O)[C@H](CC(N)=O)NC(=O)[C@H](CC(=O)O)NC(=O)[C@@H]2CCCN2C1=O (H-DCEGFMRKCIPDNDKCCRPNLVCSRTHKWCKYVF-NH2; disulfide 2-17, 9-23, 16-30)	> 5000		
